Measurements pooled from the literature.
Lines come from different studies, so protocols differ.
Effect on: cell growth or viability

C#CC[C@@H]1NC(=O)[C@@H](CCCNC(=N)N)NC(=O)[C@H]([C@@H](C)O)NC(=O)[C@@H](CCCN)NC(=O)[C@H](Cc2ccccc2)NC(=O)[C@@H](Cc2ccccc2)NC1=O  IC50 (A549; ATP luminescence): > 100 µM
COc1cc(C(=O)c2nc(-c3c[nH]c4ccccc34)c[nH]2)cc(OC)c1OC  IC50 (PC-3; MTS; 72 h): 0.0711 µM
CC(C)C[C@H](NC(=O)[C@H](CCCCN)NC(=O)[C@H](Cc1c[nH]c2ccccc12)NC(=O)[C@H](CCCNC(=N)N)NC(=O)[C@H](CCCCN)NC(=O)[C@H](CC(C)C)NC(=O)[C@H](Cc1ccccc1)NC(=O)[C@H](CCCCN)NC(=O)[C@H](CCCCN)NC(=O)[C@H](CC(C)C)NC(=O)[C@H](CC(C)C)NC(=O)[C@H](CCCCN)NC(=O)[C@@H](N)CO)C(N)=O  IC50 (A549; MTT; 24 h): 26 µM
N.N.[Cl][Pt][Cl]  IC50 (A549; MTT; 48 h): 15.8 µM
CC(=N)S  IC50 (NIH3T3; 96 h): 109 µM
COc1cc(C(=O)c2nc(-c3cccc4[nH]ccc34)cn2C)cc(OC)c1OC  IC50 (PC-3; MTS; 72 h): 0.17 µM
N.N.[Cl][Pt][Cl]  IC50 (WSU-NHL; ATP luminescence; 72 h): 1.18 µM
CC[C@H](C)[C@H](NC(=O)[C@H](CCCCN)NC(=O)[C@H](CCCNC(=N)N)NC(=O)[C@H](Cc1ccccc1)NC(=O)[C@H](CCCNC(=N)N)NC(=O)[C@H](CCCNC(=N)N)NC(=O)[C@H](CCCNC(=N)N)NC(=O)[C@H](Cc1ccccc1)NC(=O)[C@H](CCCCN)NC(=O)[C@H](CCCNC(=N)N)NC(=O)[C@H](CC(C)C)NC(=O)[C@@H](N)CCCNC(=N)N)C(=O)NCC(N)=O  IC50 (A549; MTT; 24 h): > 500 µM
O=[N+]([O-])c1ccc(NCCCCCCN=C=S)c2nonc12  IC50 (PC-3; MTT; 24 h): 1 µM
O=C1CCP(c2ccccc2)CC1  IC50 (PC-3; MTT; 72 h): 84.2 µM
N.N.[Cl][Pt][Cl]  IC50 (NIH3T3; 96 h; 3D culture): 33.8 µM
CC(C)C[C@H](NC(=O)[C@@H](N)CCCNC(=N)N)C(=O)N[C@@H](CCCNC(=N)N)C(=O)N[C@@H](CCCCN)C(=O)N[C@@H](Cc1ccccc1)C(=O)N[C@@H](CCCNC(=N)N)C(=O)N[C@@H](CCCNC(=N)N)C(=O)N[C@@H](CCCNC(=N)N)C(=O)N[C@@H](Cc1ccccc1)C(=O)N[C@@H](CCCNC(=N)N)C(=O)N[C@@H](CCCCN)C(=O)N[C@@H](CCC(=O)O)C(=O)NCC(N)=O  IC50 (A549; MTT; 24 h): > 500 µM
COc1cc(C(=O)c2nc(-c3ccc4[nH]ccc4c3)c[nH]2)cc(OC)c1OC  IC50 (PC-3; MTS; 72 h): 0.0277 µM
CC[C@@]1(O)C(=O)OCc2c1cc1n(c2=O)Cc2cc3ccccc3nc2-1  IC50 (U-251; SRB; 48 h): 0.064 µM
CC(C)C[C@H](NC(=O)[C@H](CCCCN)NC(=O)[C@H](Cc1c[nH]c2ccccc12)NC(=O)[C@H](Cc1c[nH]c2ccccc12)NC(=O)[C@H](CCCNC(=N)N)NC(=O)[C@H](Cc1c[nH]c2ccccc12)NC(=O)[C@H](Cc1c[nH]cn1)NC(=O)[C@@H](N)CCCNC(=N)N)C(=O)N[C@@H](Cc1c[nH]cn1)C(=O)N[C@@H](Cc1c[nH]c2ccccc12)C(=O)N[C@@H](CCCNC(=N)N)C(=O)N[C@@H](CCC(=O)O)C(=O)N[C@@H](Cc1c[nH]c2ccccc12)C(N)=O  IC50 (A549; MTT; 24 h): 71 µM
